Compound activity: PubChem, Sanford-Burnham Center for Chemical Genomics
A selection: hits, their analogues and other compounds. The true share with any hit is near 0.79%.
mIAP block: inhibitors of mouse IAP, primary screen, biochemical, luminescence, uHTS; 330,000 compounds, 0.2% hits; inhibition, % at 10 µM; intestinal alkaline phosphatase [Mus musculus]; purified mouse IAP, CDP-Star luminescence, 30 min; AID 2806, 2010;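 active = inhibition of at least 40% at 10 µM in the primary screen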;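 also: plate controls were DMSO with enzyme for no effect and no enzyme wells for full effect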
mIAP act: activators of mouse IAP, primary screen, biochemical, luminescence, uHTS; activation factor at 10 µM; 330,000 compounds, 0.24% hits; AID 2805, 2010; muIAP, CDP-Star luminescence, 30 min; hits give high values; 1 = vehicle-only enzyme signal, 0 = enzyme-free wells;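 active = activation factor of at least 2 at 20 µM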
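System: mouse IAP enzyme. Reagent: CDP-Star chemiluminescent phosphatase substrate. Benchmarks: DMSO wells, no-enzyme wells. Times: 30 min enzyme-substrate-compound incubation at room temperature. Detection: luminescence from enzymatic CDP-Star hydrolysis. Doses: test compounds delivered from DMSO solution.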
hIAP act: human IAP activators, primary screen, biochemical, luminescence, uHTS. Intestinal-type alkaline phosphatase (Homo sapiens), P09923. purified human IAP, CDP-Star luminescence, 30 min; hits give high values; 1 = vehicle-only enzyme, 0 = enzyme-free background. activation factor at 10 µM. 330,000 compounds, 0.16% hits;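 active = activation factor of the enzyme at least 2-fold when tested at 20 µM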
Target sequence (P09923 whole entry, looked up): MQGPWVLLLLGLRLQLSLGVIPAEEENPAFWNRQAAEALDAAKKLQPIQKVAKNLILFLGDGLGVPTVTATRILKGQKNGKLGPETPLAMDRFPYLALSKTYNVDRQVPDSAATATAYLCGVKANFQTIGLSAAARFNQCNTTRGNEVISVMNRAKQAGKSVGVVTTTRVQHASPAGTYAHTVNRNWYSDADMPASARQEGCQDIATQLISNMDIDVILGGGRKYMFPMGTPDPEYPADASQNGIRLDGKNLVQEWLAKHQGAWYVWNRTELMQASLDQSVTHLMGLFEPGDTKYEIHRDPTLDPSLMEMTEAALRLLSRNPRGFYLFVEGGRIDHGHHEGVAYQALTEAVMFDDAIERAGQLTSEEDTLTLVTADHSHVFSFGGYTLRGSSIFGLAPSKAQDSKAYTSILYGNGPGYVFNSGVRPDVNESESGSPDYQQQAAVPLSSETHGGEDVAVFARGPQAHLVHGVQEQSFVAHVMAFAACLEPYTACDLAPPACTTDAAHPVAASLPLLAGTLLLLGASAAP
hIAP block: human IAP inhibitors, primary screen, biochemical, luminescence, uHTS | 330,000 compounds, 0.12% hits | AID 2544, 2010 | Intestinal-type alkaline phosphatase (Homo sapiens), P09923 | inhibition, % at 10 µM | purified IAP, CDP-Star luminescence, 30 min;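 active = inhibition reaching a set limit with compound at 10 µM in the primary screen, cut at about 35% in these data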;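 also: plate controls were DMSO wells with enzyme for no effect and no-enzyme buffer wells for full effect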
bIAP inhibitor: bovine intestinal alkaline phosphatase inhibitors, primary screen, selectivity assay for TNAP inhibitor project, biochemical, bovine IAP, CDP-star luminescence. alkaline phosphatase, intestinal [Bos taurus]. purified bovine IAP, 30 min. inhibition, % at 20 µM. 190,000 tested, under 10 active;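 active = over 50% inhibition of intestinal alkaline phosphatase at 20 µM in the single-dose screen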
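Assay system: bovine IAP enzyme; medium: DEA buffer 100 mM, pH 9.8, with MgCl2 1.0 mM, ZnCl2 0.02 mM; doses: 20 µM single dose; incubation: enzyme reaction for 30 min at room temperature; detection: CDP-star luminescence signal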
bIAP activator: bovine intestinal alkaline phosphatase activators, primary screen, biochemical, bovine IAP, CDP-star luminescence. alkaline phosphatase, intestinal [Bos taurus]. purified bovine IAP, 30 min; hits give high values; fold of DMSO-control signal, blank-subtracted. activation factor at 20 µM. 200,000 compounds, 0.17% hits. AID 1016, 2008;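 active = activation factor of 2 or more at 20 µM, a signal rise over negative controls twice the positive control's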
Numbers without * were called inactive; i = inactive; · = no result shown.

SMILES	mIAP block	mIAP act	hIAP act	hIAP block	bIAP inhibitor	bIAP activator
O=C(Nc1ccccc1-c1ccccc1)NC1CC2CCCC(C1)N2CCc1ccccc1 (stereo unspecified)	-131	2.3*	0.9	10	-8	1.1
CCCc1c(C(=O)N/N=C/c2ccc(C)s2)nnn1-c1nonc1N	-2	1	1.2	-22	·	·
CCC(=O)Nc1sc2c(c1C#N)CCC2	-1	1	1	-3	7	0.9
Cc1ccc2nc(N3C(=O)C(O)=C(C(=O)c4ccc(C)o4)C3c3ccco3)sc2c1 (stereo unspecified)	50*	0.5	1.2	-22	·	·
COc1ccccc1NC(=S)NCc1ccccc1	3	0.97	1.1	-5	·	·
CC(C)(C)n1nnnc1CN1C2CCC1CC(NC(=O)Nc1ccccc1)C2 (stereo unspecified)	-2	1	1.1	-8	-121	2.2*
CCc1ccc(NC(=O)Nc2cccc(OC)c2)cc1	-151	2.5*	1	-2	6	0.9
COc1cccc(/C=N/NC(=O)c2cnccn2)c1	5	0.95	0.85	15	-121	2.2*
COc1ccc(/C=C/c2onc(C)c2S(=O)(=O)N2CCC(C(=O)N3CCC(C)CC3)CC2)cc1	18	0.82	1.1	-12	·	·
O=C(COc1ccc2c3c(c(=O)oc2c1)CCCC3)N1C[C@H]2C[C@@H](C1)c1cccc(=O)n1C2	-6	1.1	0.91	9	·	·
COc1ccc(/C=C/C(=O)N2CCN(c3ccccn3)CC2)c2ccccc12	4	0.96	1	0	-9	1.1
COc1ccccc1NC(=S)NCCC(c1ccccc1)c1ccccc1	-108	2.1*	1.1	-6	2	1
CCn1ccnc1CNCc1cn(-c2cc(C)ccc2C)nc1-c1ccccc1	-34	1.3	1.2	-18	-170	2.7*
CCCN1C=CC(=CC=C(C#N)C#N)C=C1	30	0.7	0.89	11	·	·
CC(NC(=S)Nc1ccc(OC(F)F)c(Cl)c1)C(C)(C)C (stereo unspecified)	-248	3.5*	1.5	-46	7	0.9
O=C(Nc1cccc(Cl)c1)N1CCN(C2c3ccccc3-c3ccccc32)CC1	-109	2.1*	0.84	16	·	·
Cc1ccc(S(=O)(=O)N(C)C)cc1NC(=S)NC1CCCC(C)C1C (stereo unspecified)	-184	2.8*	1.1	-12	0	1
O=C(N/N=C/c1ccccc1Br)c1cccc(S(=O)(=O)N2CCOCC2)c1	-11	1.1	1.1	-9	·	·
C[C@H](CO)N1C[C@H](C)[C@H](CN(C)Cc2ccccc2)Oc2ccc(NC(=O)Nc3ccc(F)cc3)cc2C1=O	-120	2.2*	1	-4	·	·
Cc1ccc2nc(-c3ccccc3)cc(C(=O)N(C)CC(=O)Nc3ccccc3Br)c2c1	5	0.95	1	0	·	·
O=C(Nc1cccc(Cl)c1)C1C2CCC3C(CCC21)C3(Cl)Cl (stereo unspecified)	-188	2.9*	0.9	10	14	0.9
C[C@H]1CN([C@@H](C)CO)C(=O)c2cc(NC(=O)NC3CCCCC3)ccc2O[C@H]1CN(C)C(=O)Nc1ccc(C(F)(F)F)cc1	-102	2*	0.98	2	·	·
OCCNc1ncnc2c1nnn2Cc1ccccc1	-9	1.1	0.91	10	·	·
CCc1ccc(N=Nc2ccc(O)c3[nH]cnc23)cc1	40*	0.6	1.3	-33	·	·
CSCC[C@H](NC(=O)c1cccc(S(=O)(=O)N2CCCCCC2)c1)c1nc2ccccc2[nH]1	-16	1.2	1.2	-19	·	·
SMILES	mIAP block	mIAP act	hIAP act	hIAP block	bIAP inhibitor	bIAP activator
O=C(O)CCCNC(=O)CCCNC(=O)C(c1ccccc1)c1ccccc1	-3	1	0.99	1	-10	1.1
COc1ccc(N2CCN(C(=O)Cc3ccc(OC)c(OC)c3)CC2)cc1	2	0.98	1.3	-27	·	·
COCC(=O)NC1CC2CCCC(C1)N2Cc1ccccc1 (stereo unspecified)	6	0.94	1.1	-8	-1	1
CCn1c(C(O)c2cc(OC)c(OC)c(OC)c2)nc2ccccc21 (stereo unspecified)	-6	1.1	1.1	-11	·	·
CN1CCC(=NNC(=O)C(=O)NC(C)(C)C)CC1	9	0.91	0.96	4	-276	3.8*
COc1ccc(C(=O)N2CCN(C(=O)CC(C)C)CC2)cc1OC	4	0.96	1.1	-8	0	1
S=C(NCc1ccncc1)Nc1cccc(Cl)c1	0	1	1	-2	28	0.7
COc1cc(CNCc2ccccn2)ccc1OCc1c(Cl)cccc1Cl	-44	1.4	0.93	7	-146	2.5*
COc1ccc(-c2nn(-c3ccccc3)cc2C(=O)NCCCn2ccnc2)cc1	-46	1.5	0.91	9	-125	2.3*
O=C(O)c1ccc(N=Nc2c(O)[nH]c3ccc(Br)cc23)cc1	11	0.89	0.91	9	·	·
O=C(Nc1cccc(Cl)c1)NC1CCN(C2CCCCC2)C1 (stereo unspecified)	-132	2.3*	1.1	-8	·	·
CN(C)/C=C/c1oc2ccc(O)cc2c1[N+](=O)[O-]	26	0.74	0.54	46*	17	0.8
O=C(O)C1C2CCC(O2)C1C(=O)Nc1cnn(Cc2ccccc2)c1 (stereo unspecified)	-1	1	0.94	6	2	1
NC(=S)N/N=C/c1ccccc1O	3	0.97	1.6	-65	·	·
OC1CCC(NC(=S)Nc2ccc(SC(F)F)cc2)CC1 (stereo unspecified)	-10	1.1	1.1	-7	13	0.9
C[C@H](CO)N1C[C@H](C)[C@H](CN(C)S(=O)(=O)c2ccccc2)Oc2ccc(NC(=O)NC3CCCCC3)cc2CC1=O	-171	2.7*	1	0	·	·
O=C(Nc1n[nH]c(C2CCCCC2)n1)C1CCCCC1	-133	2.3*	0.91	9	i	8.1*
CCCC(=O)OCCNc1cc(SCc2ccco2)c2nonc2c1[N+](=O)[O-]	49*	0.51	0.93	7	30	0.7
CSc1nsc(SC)c1NC(=O)OCCc1ccccn1	41*	0.59	0.98	2	11	0.9
COc1cc(C)c2c(c1C=O)Oc1c(c(C)c(O)c3c1C(O)OC3=O)OC2=O (stereo unspecified)	54*	0.46	1.6	-62	6	0.9
O=C(NCc1cccc2ccccc12)Nc1ccccc1	-100	2*	1.1	-13	6	0.9
COc1ccc(NC(=O)c2ccc(NC(=O)COC(=O)c3cnc(C)cn3)cc2)cc1	-3	1	1.2	-16	·	·
